Data as given in PMC7884954 (International Journal of Nanomedicine, 2021).

Key:
SK-OV-3 cells [1] = assay: In vitro cytotoxicity; format: cell-based, human
Procedure, shortened: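 SK-OV-3 cells (IMDM, 10% FCS, non-essential amino acids, 37°C, 7% CO2) were seeded at 10,000/well and left to adhere overnight. They were exposed to a concentration series of free drug (in DMSO) or formulations for 4 h, then switched to fresh medium without irradiation (dark). Next day, MTT (2 mg.mL−1) was added for 4 h, formazan was dissolved in DMSO, and A570 was read. Untreated cells were set as 100%. Three independent experiments; IC50 from non-linear fit.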

SK-OV-3 cells [2] = assay: Assessment of reactive oxygen species; format: cell-based, human; conditions: mTHPC 5 µM, THP 50 µM, 4 h, light dose 0.5 J.cm^−2 vs dark
Procedure, shortened: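 SK-OV-3 cells (IMDM, 10% FCS, non-essential amino acids, 37°C, 7% CO2) were seeded at 25,000/well overnight and washed with DPBS pH 7.4 containing Ca2+/Mg2+. They were loaded with 25 µM H2DCFDA for 1 h at 37 °C, washed, then exposed to free drug or formulation for 4 h at 37°C. After medium exchange, cells were irradiated at 652 nm, lysed, and read at λex 485/λem 520 nm.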

Ex vivo hemolysis assay = conditions: human, washed red blood cells (RBC suspension diluted 1:50), pH 7.4
Procedure, shortened: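 Donor blood in EDTA was spun at 500× g for 5 min. RBCs were washed three times in DPBS pH 7.4, then diluted 1:50 in PBS. The suspension was incubated with test formulations in V-bottom plates for 1 h at 37 °C with orbital shaking. After centrifugation, supernatant absorbance was read at 540 nm. Triton X-100 defined 100% hemolysis, with saline as the other control. Triplicates, mean ± S.D.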

blood plasma = assay: Activated partial thromboplastin time test
Procedure, shortened: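 Plasma was separated from fresh blood by centrifugation at 5000x g for 5 min. It was mixed with an equal volume of test formulation and aPTT reagent, and coagulation was activated with pre-warmed […] CaCl2. Clotting time (s) was recorded spectrophotometrically on a coagulation analyzer, […]. Triplicates, mean ± S.D.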

SK-OV-3 cells [3] = assay: In vitro genotoxicity, alkaline comet assay; format: cell-based, human; conditions: SK-OV-3, 4 h, equitoxic dose, light dose 0.05 Jcm^−2
Procedure, shortened: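 SK-OV-3 cells (100,000/well, six-well plate) adhered overnight, then treated with test formulations for 4 h at 37 °C. After a medium change, cells were irradiated at an equitoxic light dose giving 80% viability and returned for 12 h. Cells were trypsinised, washed twice in PBS, set to 80,000 cells/mL and embedded in 1% low-melting agarose. Slides were ethanol-fixed (70%, 20 min), SYBR Safe-stained and viewed by fluorescence microscopy; 50 comets scored per formulation.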

SK-OV-3 cells [4] = assay: Cellular uptake pathway analysis with chlorpromazine and Filipin-III; format: cell-based, human; conditions: 30 µM chlorpromazine, 15 µM Filipin III, light dose 0.5 Jcm^−2
Procedure, shortened: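 SK-OV-3 cells seeded at 10,000/well, adhered overnight (37 °C, 5% CO2), washed in PBS with Ca2+/Mg2+. Pre-incubated 1 h with chlorpromazine (30 µM) or Filipin III (15 µM), then exposed to test formulations or free drugs in DMSO (photosensitiser 1.5 µM, chemotherapeutic 50 µM) for a total of 4 h. Medium replaced, irradiated 0.50 J.cm−2, MTT after 24 h; un-irradiated dark control.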

[5] = test system: female albino (BALB/c) mice; assay: In vivo acute toxicity: body visceral index; conditions: i.v., post 7 days
Procedure, shortened: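 Female BALB/c mice (30–35 g, 8–10 weeks; 22 ± 2 °C, 12 h light/dark) were randomised into 6 groups of 3. Free drugs in 0.1% DMSO, formulations or saline were given i.v. via tail vein as two equal doses on days 1 and 3 (mTHPC 0.15 mg.kg−1, THP 5 mg.kg−1 equivalent). On day 7, after cervical dislocation, heart, kidney, liver and lungs were washed in saline and weighed. Organ-to-body weight index was compared with controls; mean ± S.D.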

[6] = test system: female albino (BALB/c) mice; assay: In vivo acute toxicity: serum biochemical analysis; conditions: i.v., after 7 days
Procedure, shortened: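 Female BALB/c mice (30–35 g, 8–10 weeks) were used in groups of 3. Free drugs in 0.1% DMSO, formulations or saline were given i.v. via tail vein as two equal doses on days 1 and 3 (mTHPC 0.15 mg.kg−1, THP 5 mg.kg−1 equivalent). On day 7, blood was drawn under anesthesia by thoracic puncture and spun at 1200x g for 10 min. Supernatant was stored at −20 °C and then analysed on a serum biochemistry analyzer.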

[7] = test system: female albino (BALB/c) mice; assay: In vivo acute toxicity: histopathological examinations; conditions: i.v., after 7 days, H&E stain
Procedure, shortened: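 Female BALB/c mice (30–35 g, 8–10 weeks) were randomised to 6 groups (n=3) and given test formulations i.v. via tail vein as two equal doses on days 1 and 3; the saline group was the control. OECD 425 was followed except for the i.v. route. At day 7 mice were killed by cervical dislocation. Heart, liver, kidney and lungs were saline-washed, sectioned by rotary microtome, H&E-stained and examined by light microscopy.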

Row | SMILES | Cytotoxicity (reduction in cell viability) (SK-OV-3 cells [1]; SK-OV-3, dose of 100 µM, no irradiation) [%] | Intracellular ROS production (SK-OV-3 cells [2]) | hemolysis at 1 h (Ex vivo hemolysis assay) [%] | aPTT coagulation time (blood plasma) [s] | DNA damage class (olive tail moment, comet assay) (SK-OV-3 cells [3]) | Cellular uptake mechanism (SK-OV-3 cells [4]) | Visceral body index: kidney weight vs control group [5] | Visceral body index: liver weight vs control group [5] | ALP level vs control group [6] | ALT level vs control group [6] | AST level vs control group [6] | Bilirubin level vs control group [6] | Creatinine level vs control [6] | Total protein level [6] | Uric acid level vs control group [6] | Histopathology: kidney [7] | Histopathology: liver [7] | Histopathology: lungs [7] | Reduction of cell viability (dark toxicity) (SK-OV-3 cells [1]; SK-OV-3, without irradiation, highest mTHPC concentration 5 µM) [%]
1 | COc1cccc2c1C(=O)c1c(O)c3c(c(O)c1C2=O)C[C@@](O)(C(=O)CO)C[C@@H]3O[C@H]1C[C@H](N)[C@H](O[C@@H]2CCCCO2)[C@H](C)O1 [THP, [2″R]‐4′‐O‐tetrahydropyranyl‐doxorubicin] | 72.26 ± 5.40 | no significant difference in the ROS levels | 20 | 127.7 | class-II (class-II damage (5–20%; low damage)) | None of the inhibitors was able to minimize the uptake | slight increase in the organ weight | highest increase | highest increase | increased | highest level | slightly higher | increased | slight increase | moderately increased | signs of necrosis, apoptosis, as well as congestion of the renal tissue | some signs of the apoptotic cells with fibrosis, pyknosis (condensation of nuclei due to apoptosis) and hepatic lesions | small changes in the lung′s histology with the breakage of the lung′s fiber | –
2 | Oc1cccc(-c2c3nc(c(-c4cccc(O)c4)c4ccc([nH]4)c(-c4cccc(O)c4)c4nc(c(-c5cccc(O)c5)c5ccc2[nH]5)CC4)C=C3)c1 [mTHPC, 5, 10, 15, 20-tetrakis (3-hydroxyphenyl) chlorin] | – | increased levels of intracellular ROS | 14 | 60.2 | class-II (class-II damage (5–20%; low damage)) | None of the inhibitors was able to minimize the uptake | slight increase in the organ weight | – | – | increased | slightly higher | slightly higher | increased | slight increase | – | – | – | – | 18.51 ± 1.87
